Reference: ChEMBL document CHEMBL2375316, “Neocosmospora sp.-derived resorcylic acid lactones with in vitro binding affinity for human opioid and cannabinoid receptors” (J Nat Prod, 2013)

What was measured:
[1] = molecular target: Cannabinoid receptor 2 (Homo sapiens) (UniProt P34972); assay: Displacement of [3H]-CP55940 from human recombinant CB2 receptor transfected in HEK293 cells at 10 uM after 90 mins relative to control; assay type: cell-based
[2] = molecular target: Kappa-type opioid receptor (Homo sapiens) (UniProt P41145); conditions: CHO-K1, at 10 µM
Sequence of Kappa-type opioid receptor (Homo sapiens) (P41145 whole entry): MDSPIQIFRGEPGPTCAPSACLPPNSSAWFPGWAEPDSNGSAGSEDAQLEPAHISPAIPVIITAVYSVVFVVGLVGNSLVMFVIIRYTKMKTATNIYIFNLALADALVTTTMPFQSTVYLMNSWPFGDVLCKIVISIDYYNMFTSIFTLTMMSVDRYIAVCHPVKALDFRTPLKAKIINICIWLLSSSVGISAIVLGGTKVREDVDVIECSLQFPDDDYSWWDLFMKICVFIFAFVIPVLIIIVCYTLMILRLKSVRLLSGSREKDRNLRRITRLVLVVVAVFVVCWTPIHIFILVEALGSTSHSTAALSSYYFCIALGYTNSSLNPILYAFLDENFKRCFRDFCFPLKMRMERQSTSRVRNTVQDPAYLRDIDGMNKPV

[3] = molecular target: T1, Delta-type opioid receptor (Homo sapiens, UniProt P41143); assay: Displacement of [3H]-enkephalin from human delta opioid receptor transfected in CHOK1 cells at 10 uM after 60 mins relative to control; assay type: cell-based; conditions: CHO-K1
T1 sequence (P41143 whole entry): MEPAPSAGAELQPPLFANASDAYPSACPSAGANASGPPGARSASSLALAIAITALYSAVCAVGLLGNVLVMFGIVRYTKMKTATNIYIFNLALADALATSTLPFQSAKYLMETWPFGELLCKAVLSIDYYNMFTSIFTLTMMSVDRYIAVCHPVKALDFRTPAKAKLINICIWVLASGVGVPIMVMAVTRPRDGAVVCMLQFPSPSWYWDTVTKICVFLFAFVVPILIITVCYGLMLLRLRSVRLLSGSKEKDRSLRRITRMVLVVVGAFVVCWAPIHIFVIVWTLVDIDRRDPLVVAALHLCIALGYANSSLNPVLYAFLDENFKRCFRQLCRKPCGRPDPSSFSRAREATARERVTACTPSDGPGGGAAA

[4] = molecular target: Mu-type opioid receptor (Homo sapiens) (UniProt P35372); conditions: CHO-K1, at 10 µM
Sequence of Mu-type opioid receptor (Homo sapiens) (P35372 whole entry): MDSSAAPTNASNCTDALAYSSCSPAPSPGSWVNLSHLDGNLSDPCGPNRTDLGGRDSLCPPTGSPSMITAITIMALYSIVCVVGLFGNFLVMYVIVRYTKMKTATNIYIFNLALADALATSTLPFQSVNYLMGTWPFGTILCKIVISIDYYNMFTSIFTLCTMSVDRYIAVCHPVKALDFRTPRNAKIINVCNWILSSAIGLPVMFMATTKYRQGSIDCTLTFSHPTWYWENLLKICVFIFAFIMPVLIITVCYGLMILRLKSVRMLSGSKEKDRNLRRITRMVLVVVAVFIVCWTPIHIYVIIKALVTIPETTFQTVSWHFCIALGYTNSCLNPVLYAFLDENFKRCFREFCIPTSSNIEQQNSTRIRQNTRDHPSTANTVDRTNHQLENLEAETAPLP

[5] = molecular target: T1, Delta-type opioid receptor; assay: Agonist activity at human delta opioid receptor transfected in CHOK1 cells after 60 mins by [35S]GTPgammaS binding assay
[6] = molecular target: T1, Delta-type opioid receptor; assay: Displacement of [3H]-enkephalin from human delta opioid receptor transfected in CHOK1 cells after 60 mins; assay type: cell-based, CHO-K1
[7] = molecular target: T1, Delta-type opioid receptor; assay: Agonist activity at human delta opioid receptor transfected in CHOK1 cells after 60 mins by [35S]GTPgammaS binding assay relative to control; assay type: functional, cell-based; conditions: CHO-K1
How it was run: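 [35S]GTPγS functional assay on membranes from CHO-K1 cells stably expressing δ-opioid receptor; diluted compound incubated with membrane at predetermined protein level plus 0.05 nM [35S]GTPγS, 60 min at room temperature. Terminated by vacuum filtration through GF/C filters, 10 washes 50 mM Tris-HCl pH 7.4, scintillation counting. Basal binding defined as binding with GTPγS buffers.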

[8] = molecular target: Cannabinoid receptor 1 (Homo sapiens) (UniProt P21554); assay: Displacement of [3H]-CP55940 from human recombinant CB1 receptor transfected in HEK293 cells at 10 uM after 90 mins relative to control; assay type: cell-based
Sequence of Cannabinoid receptor 1 (Homo sapiens) (P21554 whole entry): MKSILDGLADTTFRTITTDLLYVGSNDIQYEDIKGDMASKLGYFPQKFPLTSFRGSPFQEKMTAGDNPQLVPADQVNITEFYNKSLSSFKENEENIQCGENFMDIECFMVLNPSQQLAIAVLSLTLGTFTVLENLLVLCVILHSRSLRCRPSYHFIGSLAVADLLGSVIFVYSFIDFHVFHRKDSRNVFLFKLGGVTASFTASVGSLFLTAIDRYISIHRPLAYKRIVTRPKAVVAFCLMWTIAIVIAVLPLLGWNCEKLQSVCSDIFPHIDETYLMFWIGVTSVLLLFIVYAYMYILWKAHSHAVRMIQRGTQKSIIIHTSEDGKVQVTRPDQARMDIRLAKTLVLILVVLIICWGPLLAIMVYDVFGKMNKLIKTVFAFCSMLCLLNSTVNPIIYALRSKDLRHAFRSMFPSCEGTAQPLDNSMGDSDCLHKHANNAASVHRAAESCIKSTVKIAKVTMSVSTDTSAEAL

Sequence of Cannabinoid receptor 2 (Homo sapiens) (P34972 whole entry): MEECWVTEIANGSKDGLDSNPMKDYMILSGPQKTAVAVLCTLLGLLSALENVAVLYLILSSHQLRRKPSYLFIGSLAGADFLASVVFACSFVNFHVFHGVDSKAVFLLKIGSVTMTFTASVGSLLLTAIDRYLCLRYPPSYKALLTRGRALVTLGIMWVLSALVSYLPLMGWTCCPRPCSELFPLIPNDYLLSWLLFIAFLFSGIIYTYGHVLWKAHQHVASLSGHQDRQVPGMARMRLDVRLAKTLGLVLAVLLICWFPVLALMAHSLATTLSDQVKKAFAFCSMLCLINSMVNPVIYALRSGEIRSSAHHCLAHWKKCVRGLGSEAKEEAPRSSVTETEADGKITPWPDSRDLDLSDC

COc1cc(O)c2c(c1)CC(=O)CCCC/C=C/C[C@@H](C)OC2=O
inhibition [1]: 44.5% | inhibition [2]: 11.4% | inhibition [3]: 44.7% | inhibition [4]: 22.4%

COc1cc(O)c2c(c1)CC(=O)CCCC(=O)CCC[C@@H](C)OC2=O
inhibition [1]: 46.3% | inhibition [2]: 32.7% | EC50 [5]: 0.239 µM | inhibition [3]: 54.9% | IC50 [6]: 14.6 µM | Ki [6]: 7.31 µM | Emax [7]: 2400% | inhibition [4]: 24%

C[C@@H]1CCCC(=O)CCCC(=O)Cc2cc(O)cc(O)c2C(=O)O1
inhibition [1]: 27.7% | inhibition [2]: 8.1% | inhibition [4]: 41.3% | inhibition [8]: 47.4%

C[C@@H]1C/C=C/CCCCC(=O)Cc2cc(O)cc(O)c2C(=O)O1
inhibition [2]: 24.7% | inhibition [3]: 45.7% | inhibition [4]: 8.7%

C[C@@H]1C[C@H]2O[C@@H]2/C=C\C=C\C(=O)Cc2c(Cl)c(O)cc(O)c2C(=O)O1
inhibition [1]: 13% | inhibition [4]: 84.9% | inhibition [8]: 30.7%

CCCCCCC(C)(C)c1ccc([C@@H]2C[C@H](O)CC[C@H]2CCCO)c(O)c1
inhibition [1]: 90.3% | inhibition [8]: 88.8%
